Measured values published in ChEMBL document CHEMBL1781963, “Discovery of novel hepatoselective HMG-CoA reductase inhibitors for treating hypercholesterolemia: a bench-to-bedside case study on tissue selective drug distribution” (Bioorg Med Chem Lett, 2011).

How the values were obtained:
L6 [1] = assay: Inhibition of cholesterol synthesis in rat L6 cells assessed as reduction of [14C]-cholesterol level using [14C]-acetic acid preincubated for 3 hrs before addition of [14C]-acetic acid by scintillation counting; assay type: functional, cell-based
Method in brief: (§1)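 Cholesterol synthesis inhibition measured in rat hepatocytes and rat myocyte cell line, giving IC50 for each. Mean ± SEM of n ≥ 2 independent determinations.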

[2] = target: T1, 3-hydroxy-3-methylglutaryl-coenzyme A reductase (Rattus norvegicus, UniProt P51639); assay: Inhibition of HMG-CoA reductase in Sprague-Dawley rat liver microsomes using [14C]HMG-CoA as substrate preincubated for 0.5 hrs before substrate addition measured after 0.75 hrs by beta scintillation counting; set-up: species or system Microsome
T1 sequence (P51639 whole entry): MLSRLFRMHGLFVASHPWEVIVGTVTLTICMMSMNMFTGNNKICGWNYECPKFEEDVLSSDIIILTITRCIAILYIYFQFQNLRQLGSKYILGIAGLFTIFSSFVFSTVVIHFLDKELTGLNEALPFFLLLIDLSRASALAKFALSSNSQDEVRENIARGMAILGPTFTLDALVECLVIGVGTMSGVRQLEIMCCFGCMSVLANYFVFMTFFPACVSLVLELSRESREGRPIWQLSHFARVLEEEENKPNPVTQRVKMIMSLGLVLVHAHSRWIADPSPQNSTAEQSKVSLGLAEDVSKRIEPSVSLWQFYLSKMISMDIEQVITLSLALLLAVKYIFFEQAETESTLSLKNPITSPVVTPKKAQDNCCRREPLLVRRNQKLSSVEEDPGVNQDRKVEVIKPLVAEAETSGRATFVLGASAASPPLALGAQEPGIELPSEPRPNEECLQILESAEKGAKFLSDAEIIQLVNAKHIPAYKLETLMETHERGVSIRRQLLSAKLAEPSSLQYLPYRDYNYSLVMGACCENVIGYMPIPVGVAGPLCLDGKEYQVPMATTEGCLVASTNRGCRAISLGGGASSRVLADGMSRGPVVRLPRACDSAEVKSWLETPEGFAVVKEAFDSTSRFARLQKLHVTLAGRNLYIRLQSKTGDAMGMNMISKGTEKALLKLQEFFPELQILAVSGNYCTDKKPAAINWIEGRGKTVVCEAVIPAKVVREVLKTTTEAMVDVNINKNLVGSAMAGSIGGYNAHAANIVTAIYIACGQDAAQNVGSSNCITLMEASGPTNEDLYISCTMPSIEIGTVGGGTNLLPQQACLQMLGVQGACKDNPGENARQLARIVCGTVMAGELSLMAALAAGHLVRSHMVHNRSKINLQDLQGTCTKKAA
Method in brief: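 Enzyme inhibition was measured in an HMG-CoA reductase preparation from rat microsomes. IC50 is reported as mean ± SEM of n ≥ 2 independent determinations.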

Hepatocyte = assay: Inhibition of cholesterol synthesis in rat hepatocytes assessed as reduction of [14C]-cholesterol level using [14C]-acetic acid preincubated for 4 hrs before addition of [14C]-acetic acid by liquid scintillation counting; assay type: functional, cell-based; method in brief: as §1
[3] = Lipophilicity, log D of the compound at pH 7.4 by shake flask method; assay type: physicochemical; settings: buffer
Method in brief: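 Log D at pH 7.4 by shake flask.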

L6 [4] = assay: Selectivity ratio of IC50 for cholesterol synthesis in rat L6 cells to IC50 for cholesterol synthesis in rat hepatocytes
Syrian golden hamster [5] = assay: Inhibition of cholesterol synthesis in golden syrian hamster assessed as reduction of [14C]-cholesterol level at 10 mg/kg, po followed by 3 hrs after treated with 80 uCi, ip of [14C]-sodium acetate measured after 5 hrs by liquid scintillation counting relative to control; assay type: functional; settings: Mesocricetus auratus
Method in brief: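 Separate hamster groups dosed po at 10 mg/kg at t = 0 h. 14C sodium acetate ip at t = 3 h, blood 14C cholesterol at t = 5 h. Percent change vs untreated controls, n = 8/group.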

Syrian golden hamster [6] = assay: Inhibition of cholesterol synthesis in golden syrian hamster assessed as reduction of [14C]-cholesterol level at 10 mg/kg, po followed by 2 hrs after treated with 80 uCi, ip of [14C]-sodium acetate measured after 4 hrs by liquid scintillation counting relative to control; assay type: functional; settings: Mesocricetus auratus
Method in brief: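 Hamsters dosed po at 10 mg/kg at t = 0 h. Intraperitoneal 14C sodium acetate at t = 2 h, blood drawn at t = 4 h for 14C cholesterol. Percent inhibition vs untreated controls, n = 8/group.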

Row | IC50 [2] [nM] | logD [3] | Compound | IC50 (L6 [1]) [nM] | IC50 (Hepatocyte) [nM] | Ratio IC50 (L6 [4]) | inhibition in vivo at 10 mg/kg (Syrian golden hamster [5]) [%] | inhibition in vivo at 10 mg/kg (Syrian golden hamster [6]) [%]
1 | 7.2 | -1.1 | NC(=O)c1ccc(CNC(=O)c2nc(-c3ccc(F)cc3)n(CC[C@@H](O)C[C@@H](O)CC(=O)[O-])c2C2CC2)cc1.[Na+] | > 100000 | 0.4 | > 250000 | 0 | –
2 | 3.7 | – | COc1ccc(CNC(=O)c2nc(-c3ccc(F)cc3)n(CC[C@@H](O)C[C@@H](O)CC(=O)[O-])c2C2CC2)cc1F.[Na+] | 890 | 0.2 | 4450 | 0 | -36
3 | 3.4 | 0.17 | O=C([O-])C[C@H](O)C[C@H](O)CCn1c(-c2ccc(F)cc2)nc(C(=O)NCc2ccc(F)cc2)c1C1CC1.[Na+] | 1620 | 0.7 | 2310 | 0 | –
4 | 1.7 | 0.45 | Cc1ccc(CNC(=O)c2nc(-c3ccc(F)cc3)n(CC[C@@H](O)C[C@@H](O)CC(=O)[O-])c2C2CC2)cc1.[Na+] | 178 | 0.1 | 1780 | -36 | -79
5 | 1.2 | 0.02 | COc1ccc(CNC(=O)c2nc(-c3ccc(F)cc3)n(CC[C@@H](O)C[C@@H](O)CC(=O)[O-])c2C2CC2)cc1.[Na+] | 6400 | 0.2 | 32000 | – | -60
6 | 7 | 0.16 | COc1ccccc1CNC(=O)c1nc(-c2ccc(F)cc2)n(CC[C@@H](O)C[C@@H](O)CC(=O)[O-])c1C1CC1.[Na+] | 10700 | 0.1 | 107000 | – | –
7 | 7.2 | 0.47 | Cc1cccc(CNC(=O)c2nc(-c3ccc(F)cc3)n(CC[C@@H](O)C[C@@H](O)CC(=O)[O-])c2C2CC2)c1.[Na+] | 532 | 0.3 | 1770 | -50 | -54
8 | 4.9 | -0.46 | CN(C)S(=O)(=O)c1ccc(CNC(=O)c2nc(-c3ccc(F)cc3)n(CC[C@@H](O)C[C@@H](O)CC(=O)[O-])c2C2CC2)cc1.[Na+] | > 100000 | 0.5 | > 200000 | 0 | –
9 | 1.2 | 0.11 | COc1cccc(CNC(=O)c2nc(-c3ccc(F)cc3)n(CC[C@@H](O)C[C@@H](O)CC(=O)[O-])c2C2CC2)c1.[Na+] | 538 | 0.2 | 2960 | -42 | -53
10 | 1.4 | 0.03 | O=C([O-])C[C@H](O)C[C@H](O)CCn1c(-c2ccc(F)cc2)nc(C(=O)NCc2ccccc2)c1C1CC1.[Na+] | 632 | 0.2 | 3160 | – | -58

Continued, compound first:

Row | Compound | IC50 [2] [nM] | logD [3] | IC50 (L6 [1]) [nM] | IC50 (Hepatocyte) [nM] | Ratio IC50 (L6 [4]) | inhibition in vivo at 10 mg/kg (Syrian golden hamster [5]) [%] | inhibition in vivo at 10 mg/kg (Syrian golden hamster [6]) [%]
11 | CC(C)c1c(C(=O)NCc2ccccc2)nc(-c2ccc(F)cc2)n1CC[C@@H](O)C[C@@H](O)CC(=O)[O-].[Na+] | – | 0.64 | – | – | 10100 | -7 | -53
12 | Cc1c(C(=O)NCc2ccccc2)nc(-c2ccc(F)cc2)n1CC[C@@H](O)C[C@@H](O)CC(=O)O | 94 | – | – | – | – | – | –
13 | O=C(O)C[C@H](O)C[C@H](O)CCn1c(-c2ccc(F)cc2)nc(C(=O)NCc2ccccc2F)c1C1CC1 | 1.5 | 0.08 | 27200 | – | – | -4 | –
14 | CCCc1c(C(=O)NCc2ccccc2)nc(-c2ccc(F)cc2)n1CC[C@@H](O)C[C@@H](O)CC(=O)O | 26 | – | – | – | – | – | –
15 | O=C([O-])C[C@H](O)C[C@H](O)CCn1c(-c2ccc(F)cc2)nc(C(=O)NCc2ccc(F)cc2F)c1C1CC1.[Na+] | 1.2 | – | 4870 | 0.2 | 24350 | – | -46
16 | Cc1ccccc1CNC(=O)c1nc(-c2ccc(F)cc2)n(CC[C@@H](O)C[C@@H](O)CC(=O)[O-])c1C1CC1.[Na+] | 4.9 | 0.44 | 4850 | 0.1 | 48500 | 0 | –
17 | CCc1c(C(=O)NCc2ccccc2)nc(-c2ccc(F)cc2)n1CC[C@@H](O)C[C@@H](O)CC(=O)O | 123 | – | – | – | – | – | –
18 | Cc1ccc(CNC(=O)c2nc(-c3ccc(F)cc3)n(CC[C@@H](O)C[C@@H](O)CC(=O)[O-])c2C2CC2)cc1F.[Na+] | 4.1 | 0.69 | 224 | 0.1 | 2240 | – | –
19 | O=C([O-])C[C@H](O)C[C@H](O)CCn1c(-c2ccc(F)cc2)nc(C(=O)NCc2ccc(F)c(F)c2)c1C1CC1.[Na+] | 1.2 | – | 2780 | 0.5 | 5560 | -8 | –
